Measured values as given in ChEMBL document CHEMBL1833856, “Discovery and kinetic evaluation of 6-substituted 4-benzylthio-1,3,5-triazin-2(1H)-ones as inhibitors of cathepsin B” (Eur J Med Chem, 2011).
pKi: −log10 of the molar value.

Key:
[1] = molecular target: T1, Cathepsin B (Homo sapiens, UniProt P07858); test: Reversible inhibition of human recombinant cathepsin B assessed as formation of fluorescent degradation product AMC using Z-Arg-Arg-AMC as substrate by Michaelis-Menten method
Procedure, shortened: (§1)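 Recombinant human catB (133 pM) preactivated 5 min at 37 °C in 100 mM phosphate pH 6.0, 0.1% PEG 8000, 5 mM DTT, 1.5 mM EDTA, 5% DMSO. Initial hydrolysis rates taken across Z-Arg-Arg-AMC (60, 180, 360 µM, as added) and inhibitor (0–70 µM, as added). AMC read ex 380/em 460 nm at 37 °C. Duplicates, two independent runs. β fitted for ES-complex binding.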

[2] = molecular target: T1, Cathepsin B; test: Partial mixed-type inhibition of human recombinant cathepsin B assessed as formation of fluorescent degradation product AMC using Z-Arg-Arg-AMC as substrate by Michaelis-Menten method; procedure, shortened: as §1
[3] = molecular target: T1, Cathepsin B; test: Inhibition of human recombinant cathepsin B assessed as factor by which the product formation changes when the inhibitor binds to the enzyme-substrate complex using Z-Arg-Arg-AMC as substrate by fluorescence microplate assay; procedure, shortened: as §1
[4] = molecular target: T1, Cathepsin B; test: Inhibition of human recombinant cathepsin B assessed as formation of fluorescent degradation product AMC using Z-Arg-Arg-AMC as substrate at 50 uM by fluorescence microplate assay
[5] = molecular target: Procathepsin L (Homo sapiens) (UniProt P07711); test: Inhibition of human recombinant cathepsin L expressed in Escherichia coli assessed as formation of fluorescent degradation product AMC using Z-Phe-Arg-AMC as substrate at 50 uM by fluorescence microplate assay
Procathepsin L (Homo sapiens), sequence (P07711 114-333 limits assumed): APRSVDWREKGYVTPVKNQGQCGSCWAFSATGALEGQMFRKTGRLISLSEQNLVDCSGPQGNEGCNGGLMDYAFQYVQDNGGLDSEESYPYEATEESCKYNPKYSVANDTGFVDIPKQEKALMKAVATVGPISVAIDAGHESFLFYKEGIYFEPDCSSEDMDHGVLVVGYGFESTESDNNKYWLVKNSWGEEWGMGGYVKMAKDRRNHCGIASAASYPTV

[6] = molecular target: T2, Pro-cathepsin H (Homo sapiens) (UniProt P09668); test: Inhibition of native cathepsin H isolated from human liver assessed as formation of fluorescent degradation product AMC using Arg-AMC as substrate at 50 uM by fluorescence microplate assay
T2 sequence (whole entry): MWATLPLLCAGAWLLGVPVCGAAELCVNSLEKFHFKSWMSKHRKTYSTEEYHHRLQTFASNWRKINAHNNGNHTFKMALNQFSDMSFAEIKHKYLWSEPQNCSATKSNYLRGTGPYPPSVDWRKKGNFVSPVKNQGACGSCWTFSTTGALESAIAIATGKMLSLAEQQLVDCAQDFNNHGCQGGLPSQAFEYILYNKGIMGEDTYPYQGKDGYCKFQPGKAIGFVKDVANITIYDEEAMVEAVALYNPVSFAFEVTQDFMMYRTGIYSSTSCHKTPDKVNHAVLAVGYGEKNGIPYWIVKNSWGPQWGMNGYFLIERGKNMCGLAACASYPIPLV

[7] = molecular target: T1, Cathepsin B; test: Mixed-type inhibition of human recombinant cathepsin B assessed as formation of fluorescent degradation product AMC using Z-Arg-Arg-AMC as substrate by Michaelis-Menten method; procedure, shortened: as §1

## O=c1nc(SCc2ccccc2)nc(SCc2ccc([N+](=O)[O-])cc2)[nH]1
[1]
  pKi: 5.00
[2]
  pKi: 5.40
[3]
  fold change (FC): 0.17

## COc1ccc(CNc2nc(Cl)nc(Cl)n2)cc1
[4]
  inhibition: 3.99%
[5]
  inhibition: 0.48%
[6]
  inhibition: 6.37%

## N#Cc1ccc(CSc2nc(SCc3ccccc3)nc(=O)[nH]2)c(F)c1
[1]
  pKi: 4.64
[2]
  pKi: 5.01
[3]
  fold change (FC): 0.07

## CCCSc1nc(SCc2ccccc2)[nH]c(=O)n1
[1]
  pKi: 3.59
[7]
  pKi: 4.31

## COc1ccc(CSc2nc(SCc3ccccc3)nc(=O)[nH]2)cc1
[1]
  pKi: 4.95
[2]
  pKi: 4.99
[3]
  fold change (FC): 0.2

## N#Cc1ccc(CSc2nc(SCc3ccccc3)nc(=O)[nH]2)cc1
[1]
  pKi: 4.61
[2]
  pKi: 4.97
[3]
  fold change (FC): 0.07
[5]
  inhibition: 44.9%
[6]
  inhibition: 1.55%

## C[C@@H](NC(=O)c1ccccc1Nc1nc(Cl)nc(Cl)n1)C(=O)O
[4]
  inhibition: -1.7%
[5]
  inhibition: -5.15%

## O=c1nc(-c2cccc([N+](=O)[O-])c2)nc(S)[nH]1
[4]
  inhibition: 4.71%
[5]
  inhibition: 7.7%
[6]
  inhibition: 7.97%

## CC(C)(C)c1ccccc1Nc1nc(Cl)nc(Cl)n1
[4]
  inhibition: -7.27%
[5]
  inhibition: 4.36%
[6]
  inhibition: -4.16%

## CCSc1nc(SCc2ccccc2)nc(=O)[nH]1
[1]
  pKi: 3.66
[3]
  fold change (FC): 0
[7]
  pKi: 4.01
[6]
  inhibition: -4.06%

## N#Cc1ccccc1CSc1nc(SCc2ccccc2)nc(=O)[nH]1
[1]
  pKi: 4.39
[2]
  pKi: 4.98
[3]
  fold change (FC): 0.04

## O=c1nc(SCc2ccccc2)nc(SCc2ccccc2F)[nH]1
[1]
  pKi: 5.02
[2]
  pKi: 5.05
[3]
  fold change (FC): 0.36

## O=c1nc(SCc2ccccc2)nc(S)[nH]1
[4]
  inhibition: 2.5%
[5]
  inhibition: 3.79%
[6]
  inhibition: 9.63%

## O=c1nc(SCc2ccccc2)nc(SCc2ccccc2Cl)[nH]1
[1]
  pKi: 5.14
[2]
  pKi: 5.44
[3]
  fold change (FC): 0.23

## O=c1nc(SCc2ccccc2)nc(SCC2CC2)[nH]1
[1]
  pKi: 3.67
[3]
  fold change (FC): 0
[5]
  inhibition: 42%
[7]
  pKi: 4.55
[6]
  inhibition: 10%

## O=c1nc(SCc2ccccc2)nc(SCC2CCC2)[nH]1
[1]
  pKi: 4.47
[3]
  fold change (FC): 0
[5]
  inhibition: 37.4%
[7]
  pKi: 4.99
[6]
  inhibition: 1.57%

## O=c1nc(SCc2ccccc2)nc(SCc2ccc(F)cc2)[nH]1
[1]
  pKi: 4.78
[2]
  pKi: 4.86
[3]
  fold change (FC): 0.33

## CC(C)OC(=O)[C@H](C)NC(=O)c1ccc(Nc2nc(Cl)nc(Cl)n2)cc1
[4]
  inhibition: 1.68%
[5]
  inhibition: -6.12%
[6]
  inhibition: 3.02%

## O=c1nc(SCc2ccccc2)nc(SCc2cccc([N+](=O)[O-])c2)[nH]1
[1]
  pKi: 4.95
[2]
  pKi: 5.48
[3]
  fold change (FC): 0.15
[5]
  inhibition: 81.2%
[6]
  inhibition: 3.92%

## O=c1nc(SCc2ccccc2)nc(SCc2cccc(F)c2)[nH]1
[1]
  pKi: 4.99
[2]
  pKi: 5.13
[3]
  fold change (FC): 0.22
[5]
  inhibition: 7.68%
[6]
  inhibition: 4.18%

## O=c1nc(SCc2ccccc2)nc(SCc2ccc(Cl)cc2)[nH]1
[1]
  pKi: 5.36
[2]
  pKi: 5.60
[3]
  fold change (FC): 0.25
[5]
  inhibition: 85.2%
[6]
  inhibition: 6.91%

## COc1nc(OC)nc(Sc2ccccc2C(=O)N[C@@H](C)C(=O)OCc2ccccc2)n1
[4]
  inhibition: 3.18%
[5]
  inhibition: -4.25%
[6]
  inhibition: 1.34%

## COc1cccc(CSc2nc(SCc3ccccc3)nc(=O)[nH]2)c1
[1]
  pKi: 4.89
[2]
  pKi: 4.66
[3]
  fold change (FC): 0.42

## COc1ccccc1CSc1nc(SCc2ccccc2)nc(=O)[nH]1
[1]
  pKi: 4.81
[2]
  pKi: 5.36
[3]
  fold change (FC): 0.22
[4]
  inhibition: 79.6%
[5]
  inhibition: 61.3%
[6]
  inhibition: 1.06%

## OCCc1ccccc1Nc1nc(Cl)nc(Cl)n1
[4]
  inhibition: -3.38%

## CCc1ccccc1Nc1nc(Cl)nc(Cl)n1
[4]
  inhibition: -3.44%
[5]
  inhibition: -1.59%
[6]
  inhibition: -2.26%

## COc1nc(OC)nc(Sc2ccccc2C(=O)O)n1
[4]
  inhibition: 2.35%
[5]
  inhibition: 15.8%

## OCCc1ccccc1Nc1nc(Cl)nc(N2CCOCC2)n1
[4]
  inhibition: -4.76%
[6]
  inhibition: -8.72%

## O=c1nc(SCc2ccccc2)nc(SCc2ccccc2[N+](=O)[O-])[nH]1
[1]
  pKi: 4.92
[2]
  pKi: 5.22
[3]
  fold change (FC): 0.24

## COc1ccc(CNc2nc(Cl)nc(N(C)CCO)n2)cc1
[4]
  inhibition: 0.92%
[5]
  inhibition: 9.95%
[6]
  inhibition: 7.12%

## CCCSc1nc(SCc2ccccc2)nc(=O)[nH]1
[3]
  fold change (FC): 0
[5]
  inhibition: -8.66%
[6]
  inhibition: -4.82%

## N#CCSc1nc(SCc2ccccc2)nc(=O)[nH]1
[1]
  pKi: 3.68
[3]
  fold change (FC): 0
[5]
  inhibition: -5.28%
[7]
  pKi: 4.29
[6]
  inhibition: 4.94%

## CCCCSc1nc(SCc2ccccc2)nc(=O)[nH]1
[1]
  pKi: 4.15
[3]
  fold change (FC): 0
[5]
  inhibition: 9.33%
[7]
  pKi: 4.83
[6]
  inhibition: -1.81%

## O=c1nc(SCc2ccccc2)nc(SCc2cccc(Cl)c2)[nH]1
[1]
  pKi: 5.27
[2]
  pKi: 5.35
[3]
  fold change (FC): 0.28

## O=c1nc(-c2ccccc2)nc(S)[nH]1
[4]
  inhibition: -3.22%
[5]
  inhibition: -1.89%
[6]
  inhibition: 4.86%

## COC(=O)c1ccccc1Oc1nc(OC)nc(OC)n1
[4]
  inhibition: -0.33%
[5]
  inhibition: -9.64%
[6]
  inhibition: -5.34%

## Cc1ccc(-c2nc(S)[nH]c(=O)n2)cc1
[4]
  inhibition: 9.02%
[5]
  inhibition: 6.37%
[6]
  inhibition: 6.58%

## COc1nc(Nc2ccccc2C(=O)O)nc(OC)n1
[4]
  inhibition: 6.34%
[5]
  inhibition: -3.14%
[6]
  inhibition: 2.63%

## N#Cc1cccc(CSc2nc(SCc3ccccc3)nc(=O)[nH]2)c1
[1]
  pKi: 4.33
[2]
  pKi: 5.04
[3]
  fold change (FC): 0.02

## O=c1nc(SCc2ccccc2)nc(SCC2CCCCC2)[nH]1
[1]
  pKi: 4.92
[2]
  pKi: 5.48
[3]
  fold change (FC): 0.12
[5]
  inhibition: 76.2%
[6]
  inhibition: 10.2%

## COC(=O)c1ccccc1Nc1nc(Cl)nc(Cl)n1
[4]
  inhibition: -0.92%
[5]
  inhibition: 8.76%
[6]
  inhibition: -4.23%

## O=c1nc(SCc2ccccc2)nc(SCC2CCCC2)[nH]1
[1]
  pKi: 4.64
[3]
  fold change (FC): 0
[5]
  inhibition: 9.96%
[7]
  pKi: 5.05
[6]
  inhibition: 10.6%

## COc1nc(N[C@H](CCC(=O)O)C(=O)O)nc(OC)n1
[4]
  inhibition: -5.48%
[6]
  inhibition: 0.34%

## COc1ccc(CCNc2nc(Cl)nc(Cl)n2)cc1OC
[4]
  inhibition: -9.7%
[5]
  inhibition: -0.33%
[6]
  inhibition: -2.17%

## Clc1nc(Cl)nc(Nc2ccccc2Br)n1
[4]
  inhibition: -1.59%
[5]
  inhibition: 0.59%
[6]
  inhibition: 4.52%

## O=C(O)c1ccccc1Sc1nc(Cl)nc(Cl)n1
[4]
  inhibition: 2.3%
[6]
  inhibition: -1.7%

## O=C(O)CSc1nc(SCc2ccccc2)nc(=O)[nH]1
[1]
  pKi: 3.25
[3]
  fold change (FC): 0
[5]
  inhibition: -2.36%
[7]
  pKi: 3.45
[6]
  inhibition: 6.89%

## CN(CCO)c1nc(Cl)nc(Nc2ccccc2CCO)n1
[4]
  inhibition: -3.56%
[5]
  inhibition: 11.6%
[6]
  inhibition: 0.61%
